ChEMBL document CHEMBL1135120, “Novel lipoic acid analogues that inhibit nitric oxide synthase” (Bioorg Med Chem Lett, 2002)

What was measured:
Nitric oxide synthase 1 [1] = biological target: T1, Nitric oxide synthase 1 (Homo sapiens, UniProt P29475); assay: In vitro inhibition concentration was evaluated on the effect of conversion by Nitric Oxide synthase of [3H]L-arginine into [3H]L-citrulline
Mus musculus [2] = species on record: Mus musculus; assay: Ability for prevention of GSH depletion was measured in mouse; format: functional
In short: (§1)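 Glutamate-challenged HT22 cells; total intracellular GSH measured by enzymatic glutathione assay, i.e. formation of 5-thio-2-nitrobenzoic acid from GSH oxidation by 5,5'-dithiobis(2-nitrobenzoic acid).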

HT22 (Mus musculus) [3] = assay: Neuroprotective effect was measured by its ability to protect mouse hippocampal neuronal HT-22 cell lines from oxidative stress caused by glutamate
Nitric oxide synthase 1 [4] = biological target: T1, Nitric oxide synthase 1; assay: In vitro inhibition concentration was evaluated on the effect of conversion by Nitric oxide synthase of [3H]L-arginine into [3H]L-citrulline
Mus musculus [5] = species on record: Mus musculus; assay: Ability for prevention of GSH depletion was measured in mouse; Not active up to 100 uM; format: functional; in short: as §1
HT22 (Mus musculus) [6] = assay: Neuroprotective effect was measured by its ability to protect mouse hippocampal neuronal HT-22 cell lines from oxidative stress caused by glutamate; Not active up to 100 uM
Nitric oxide synthase 1 [7] = biological target: T1, Nitric oxide synthase 1; assay: In vitro inhibition concentration was evaluated on the effect of conversion by Nitric Oxide synthase of [3H]L-arginine into [3H]L-citrulline; Not active up to 100 uM

T1 sequence (P29475 whole entry): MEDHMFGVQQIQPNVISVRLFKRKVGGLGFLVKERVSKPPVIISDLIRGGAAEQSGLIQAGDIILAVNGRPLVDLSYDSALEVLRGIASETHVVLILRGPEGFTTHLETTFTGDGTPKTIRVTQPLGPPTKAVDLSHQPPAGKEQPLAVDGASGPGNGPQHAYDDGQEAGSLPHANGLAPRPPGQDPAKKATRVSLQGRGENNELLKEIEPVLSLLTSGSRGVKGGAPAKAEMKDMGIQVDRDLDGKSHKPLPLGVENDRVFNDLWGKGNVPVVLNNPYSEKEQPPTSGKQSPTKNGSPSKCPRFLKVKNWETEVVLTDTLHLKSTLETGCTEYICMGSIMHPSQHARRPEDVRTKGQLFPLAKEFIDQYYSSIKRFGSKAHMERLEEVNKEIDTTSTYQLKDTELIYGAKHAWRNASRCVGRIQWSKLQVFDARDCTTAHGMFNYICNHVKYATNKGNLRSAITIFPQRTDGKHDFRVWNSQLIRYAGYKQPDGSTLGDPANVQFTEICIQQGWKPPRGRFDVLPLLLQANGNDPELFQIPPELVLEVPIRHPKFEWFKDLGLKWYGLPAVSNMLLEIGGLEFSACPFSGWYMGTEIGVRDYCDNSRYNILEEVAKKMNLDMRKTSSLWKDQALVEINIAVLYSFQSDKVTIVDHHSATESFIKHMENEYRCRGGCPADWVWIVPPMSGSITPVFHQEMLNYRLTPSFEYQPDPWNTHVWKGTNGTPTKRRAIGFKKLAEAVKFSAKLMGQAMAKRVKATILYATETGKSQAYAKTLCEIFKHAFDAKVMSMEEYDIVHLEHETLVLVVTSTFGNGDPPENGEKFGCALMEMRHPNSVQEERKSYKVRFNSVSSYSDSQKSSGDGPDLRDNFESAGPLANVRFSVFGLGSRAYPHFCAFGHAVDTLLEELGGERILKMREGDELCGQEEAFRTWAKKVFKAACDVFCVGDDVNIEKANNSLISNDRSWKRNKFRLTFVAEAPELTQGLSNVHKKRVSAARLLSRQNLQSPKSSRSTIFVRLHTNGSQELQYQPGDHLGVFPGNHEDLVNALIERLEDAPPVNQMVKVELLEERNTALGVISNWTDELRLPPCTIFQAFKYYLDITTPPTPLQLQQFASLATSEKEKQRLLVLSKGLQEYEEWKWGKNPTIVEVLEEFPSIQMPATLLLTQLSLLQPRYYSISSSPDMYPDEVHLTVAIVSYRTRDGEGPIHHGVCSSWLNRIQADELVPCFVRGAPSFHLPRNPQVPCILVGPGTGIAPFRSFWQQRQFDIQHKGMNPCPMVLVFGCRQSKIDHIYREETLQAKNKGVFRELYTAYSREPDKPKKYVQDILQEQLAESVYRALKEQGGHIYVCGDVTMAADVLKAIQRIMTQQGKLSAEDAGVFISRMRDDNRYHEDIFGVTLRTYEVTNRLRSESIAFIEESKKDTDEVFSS

Question: Which IC50 (Nitric oxide synthase 1 [1]) does the source give for N=C(Nc1ccc(NC(=O)CCCCC2CCSS2)cc1)c1cccs1 (stereo unspecified) here?
Answer: 3.5 µM

Question: And the EC50 (Mus musculus [2])?
Answer: 46.9 µM

Question: And the EC50 (HT22 (Mus musculus) [3])?
Answer: 11.1 µM

Question: What does the source list for N=C(Nc1ccc(CCNC(=O)CCCCC2CCSS2)cc1)c1cccs1 (stereo unspecified)?
Answer: IC50 (Nitric oxide synthase 1 [1]): 1.04 µM; EC50 (Mus musculus [2]): 37.1 µM; EC50 (HT22 (Mus musculus) [3]): 11.7 µM

Question: What does the source list for N=C(Nc1ccccc1)c1cccs1?
Answer: IC50 (Nitric oxide synthase 1 [4]): 4 µM; EC50 (Mus musculus [5]): Not Active; EC50 (HT22 (Mus musculus) [6]): Not Active

Question: What does the source list for NC(=Nc1ccc(CNC(=O)CCCCC2CCSS2)cc1)c1cccs1 (stereo unspecified)?
Answer: IC50 (Nitric oxide synthase 1 [1]): 2.3 µM; EC50 (Mus musculus [2]): 64.8 µM; EC50 (HT22 (Mus musculus) [3]): 6.3 µM

Question: How did the IC50 (Nitric oxide synthase 1 [1]) turn out when N=C(Nc1ccc(CCNC(=O)CC2CCSS2)cc1)c1cccs1 (stereo unspecified) was run?
Answer: 1.15 µM

Question: And the EC50 (Mus musculus [2])?
Answer: 12.3 µM

Question: And the EC50 (HT22 (Mus musculus) [3])?
Answer: 1.8 µM

Question: With NC(=Nc1ccc(NC(=O)CC2CCSS2)cc1)c1cccs1 (stereo unspecified) as the compound, how does the IC50 (Nitric oxide synthase 1 [1]) read?
Answer: 4.4 µM

Question: What about the EC50 (Mus musculus [2]) of the same compound?
Answer: 11.9 µM

Question: And the EC50 (HT22 (Mus musculus) [3])?
Answer: 9.6 µM

Question: What does the source list for O=C(O)CCCCC1CCSS1 (stereo not drawn) [LIPOIC ACID, ALPHA]?
Answer: IC50 (Nitric oxide synthase 1 [7]): Not Active; EC50 (Mus musculus [2]): 122 µM; EC50 (HT22 (Mus musculus) [3]): 19.6 µM
